This is a sample that favours compounds with a hit; in the whole collection about 3.8% have one here.
KCNQ1 inh: blocks the human KCNQ1 potassium channel; P51787; CHO-K1 KCNQ1, FluxOR thallium flux fluorescence; hits give high values; B-score at 10 µM; 1.3% of 310,000 active; AID 2642;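 active = compounds whose thallium flux B-score, printed positive for inhibition, exceeds three library SD while starting fluorescence stays within three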;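 note: channel opened by potassium depolarization with thallium stimulus after 20 min compound exposure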
hERG protect: hERG (human) protection from proarrhythmic block | activation (rescue from dofetilide block), less the hit threshold, % at 10 µM | AID 1511 | 0.51% of 310,000 active | CHO-hERG, FluxOR thallium flux, dofetilide IC70 present;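 active = activation above the mean of controls blocked by dofetilide plus 5 SD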;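 note: thallium influx through hERG after potassium depolarization seen as dye fluorescence rise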
KCNK9 inh: human KCNK9 channel inhibition | Q9NPC2 | HEK293 KCNK9, FluxOR thallium flux fluorescence; hits give low values | B-score at 10 µM | 1.2% of 310,000 active | AID 488922;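 active = ratio B-score over 3 SD below the library mean, with starting fluorescence within 5 SD of its mean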;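 note: negative B-score means less thallium flux so channel inhibition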
Kir21 inh: Kir2.1 (mouse) channel inhibition. AID 1672. 0.85% of 310,000 active. P35561. HEK293-Kir2.1, FluxOR thallium flux fluorescence; hits give low values. B-score at 10 µM;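 active = fluorescence ratio B-score at or below minus 3 SD of library scores, with starting-brightness B-score within 2 SD, cut at about -4.2 in these data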;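 note: channel flux triggered by added potassium and thallium sulfate stimulus; B-score of peak minus minimum fluorescence over baseline after thallium stimulus; more negative B-score means stronger Kir2.1 block with less thallium influx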
Target sequence (P35561 whole entry, looked up): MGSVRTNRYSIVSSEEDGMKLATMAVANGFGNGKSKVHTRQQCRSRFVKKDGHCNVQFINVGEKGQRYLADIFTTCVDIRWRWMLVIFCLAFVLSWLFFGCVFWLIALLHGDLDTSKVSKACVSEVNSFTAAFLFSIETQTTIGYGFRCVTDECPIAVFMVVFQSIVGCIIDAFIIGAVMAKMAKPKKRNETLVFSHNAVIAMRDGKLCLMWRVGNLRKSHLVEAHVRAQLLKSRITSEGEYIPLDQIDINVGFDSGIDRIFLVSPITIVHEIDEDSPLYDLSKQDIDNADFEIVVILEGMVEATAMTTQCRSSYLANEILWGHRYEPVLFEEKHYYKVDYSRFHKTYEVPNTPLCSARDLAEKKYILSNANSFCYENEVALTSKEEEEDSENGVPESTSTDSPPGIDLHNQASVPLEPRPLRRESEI
KCNK3 inh: human KCNK3 channel inhibition, primary screen. O14649. CHO-KCNK3 thallium flux, FluxOR fluorescence; hits give low values. B-score at 10 µM. 0.84% of 340,000 active. AID 602410;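 active = B-score under library mean minus 4 SD, starting fluorescence ratio at most library mean plus 5 SD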;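 note: more negative B-score means stronger inhibition of thallium flux through KCNK3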
KCNQ1 act: potentiates or activates the human KCNQ1 potassium channel; B-score at 10 µM; CHO-K1 KCNQ1, thallium flux FluxOR fluorescence; hits give high values; AID 2648; P51787; 0.35% of 310,000 active;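 active = fluorescence ratio B-score, a plate-corrected score, at least three library SD, with initial intensity B-score within 5 SD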
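Material: CHO-K1 cells stably expressing KCNQ1. Medium: assay buffer for compound exposure, DMSO matched across wells. Reagent: K+/Tl+ depolarizing stimulus. Compound dosing: single-concentration screen. Times: 37 °C overnight plating, 90-min dark dye load, 20-min compound pretreatment. Technique: FluxOR Tl+ flux fluorescence.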
Hits are given with their value; i = inactive; nt = no result shown.

SMILES | KCNQ1 inh | hERG protect | KCNK9 inh | Kir21 inh | KCNK3 inh | KCNQ1 act
COc1ccc(C)cc1Nc1c2c(nc3ccccc13)CCC2 | i | i | i | -9.3 | i | i
Cn1c(-c2ccccc2)cnc1SCC(=O)N1CCCc2ccccc21 | i | i | i | -7.5 | i | i
Cc1cccc(Nc2c3c(nc4ccccc24)CCC3)c1 | i | i | i | -6.02 | i | i
CCOC(=O)C1=C(C)N2C(=C(C#N)[C@@H]1c1ccc(C(=O)OC)cc1)SC[C@@]2(O)C(C)(C)C | 6 | i | i | i | i | i
COc1cccc(C(=O)Nc2ccc(C(=O)c3ccccc3)cc2)c1 | i | i | -7.7 | i | i | i
Cc1ccc(C(=O)OCn2ncc(Cl)c(Cl)c2=O)cc1 | i | i | i | i | i | 10
CCOC(=O)c1ccc(N=Cc2cnc(N)nc2N)cc1 | nt | nt | nt | nt | i | nt
COc1cccc(NC(=O)CSc2nn3c(=O)c(C)nnc3s2)c1 | i | i | i | i | i | i
O=C(COc1ccc(S(=O)(=O)N2CCc3ccccc32)cc1Cl)NCc1ccccn1 | i | i | i | -5.19 | i | i
O=S(=O)(Nc1ccc2c(c1)OCO2)c1cccc(Br)c1 | nt | nt | nt | nt | i | nt
CC(=O)c1ccc(NC(=S)NN2C(C)CCCC2C)cc1 (stereo not given) | i | i | i | i | i | i
Cc1nc2c(C(=O)N3CCN(c4ccccn4)CC3)cnn2c(C)c1Cc1cccc(Cl)c1 | i | i | i | i | i | 7
CC(NC(=O)c1cccs1)C1CCCO1 (stereo not given) | i | i | i | i | i | i
CCN1CCN(CCOc2ccccc2-c2ccccc2)CC1 | i | i | i | -5.3 | i | i
COc1ccc(-c2ccc3c(c2)[C@@H]2C[C@H](N(C)C(=O)Nc4ccccc4)[C@H]([C@H](C)O)C(=O)N2CC3)cc1 | nt | nt | nt | nt | i | nt
C[C@H]1O[C@H](O[C@H]2[C@H](O)[C@@H](O)[C@@H](O[C@H]3[C@H](O)[C@@H](O)C(O)O[C@@H]3CO)O[C@@H]2CO)[C@H](O)[C@@H](O)[C@@H]1N[C@H]1C=C(CO)[C@@H](O)[C@H](O)[C@H]1O (stereo not given in full) | i | i | i | i | nt | i
CCC(CC)c1nc(C#N)c(NC(C)c2ccccc2)o1 (stereo not given) | i | i | i | -6.1 | i | i
Cc1cc(S(=O)(=O)NCc2ccncc2)c(C)cc1Br | 6 | i | i | i | i | i
O=C1C(CO)C(CO)C(CO)C1CO (stereo not given) | nt | nt | nt | nt | i | nt
FC(F)(F)c1ccc(N2CCOCC2)c(Nc2nc3ccccc3n3cnnc23)c1 | i | i | -7.15 | i | i | i
CC(=O)Nc1ccc(NC(=O)CSc2ncc(C(=O)Nc3ccccc3)c(=O)n2C)cc1 | 7 | i | i | i | i | i
CCn1c(SC(C)C(=O)O)nc2sc3c(c2c1=O)CCC3 (stereo not given) | i | 15 | i | i | i | 14
COc1ccc(CCNC(=O)CSc2nn(-c3ccccc3)c(=S)s2)cc1OC | i | i | i | -6.6 | i | i
O=C(CCNc1ccc(Cl)cc1)c1cccs1 | i | i | i | i | i | i
CC(C)(C)c1cc(CCC(=O)NN)cc(C(C)(C)C)c1O | i | i | i | i | i | i
SMILES | KCNQ1 inh | hERG protect | KCNK9 inh | Kir21 inh | KCNK3 inh | KCNQ1 act
COc1ccc2c(c1)[nH]c1c(N3CCN(Cc4ccc5c(c4)OCO5)CC3)ncnc12 | 9 | i | i | i | i | i
CCCCCCCC(=O)Nc1cc(C(=O)NCCC)ccc1N1CCC2(CC1)CC(c1ccccc1)=NO2 | i | i | i | i | i | i
CC(C)[C@H]1COCCS(=O)(=O)N1Cc1cccc(Cl)c1 | i | i | i | i | i | i
COc1cccc(C(=O)Nc2ccc(C(=O)O)cc2)c1 | i | i | i | i | i | i
O=Cc1s/c(=N\S(=O)(=O)c2ccccc2)n(CCCCl)c1Cl | i | 7.4 | i | i | i | i
COc1ccccc1/C=C/C=C1\Oc2c(ccc(O)c2CN(C)C)C1=O | 10 | i | i | i | i | i
COc1cc(/C=C/C(=O)c2cccc([N+](=O)[O-])c2)cc(OC)c1OC | i | i | i | -4.7 | i | i
Cc1ccc2nc(CCc3nc4ccc(C)cc4[nH]3)[nH]c2c1 | i | i | i | -4.4 | i | i
O=C(NC1CCCN(Cc2ccccc2F)C1)C1CCC1 (stereo not given) | i | i | i | i | i | i
CC(=O)Nc1c(Cl)c(Cl)c2c(c1Cl)C(=O)c1cc(Cl)ccc1-2 | nt | nt | nt | nt | i | nt
NC(=O)c1ccccc1OCC(=O)N1CCc2ccccc2C1 | i | i | i | i | i | i
COc1ccc(C(=O)C(/C=N/O)=N/Nc2ccc(F)cc2)cc1 | 10 | i | i | i | i | i
CCn1c(COc2ccccc2OC)nc2ccccc21 | i | i | i | i | i | i
CC(=O)Nc1ccc(C=NNc2ccc([N+](=O)[O-])cc2S(=O)(=O)Nc2ccccc2C(=O)O)cc1 | nt | nt | nt | nt | i | nt
O=C(O)c1ccc(-c2cccc([N+](=O)[O-])c2)o1 | i | i | i | i | i | i
Cc1ccc(C)c(NC(=O)c2ccccc2C(=O)c2ccccc2)c1 | i | i | -10 | i | nt | i
COc1ccccc1C(=O)NCCC(=O)NC(C)c1ccc(-n2ccnc2)cc1 (stereo not given) | i | i | i | i | i | i
COc1ccccc1-n1c(SCC(=O)c2ccc(O)cc2O)nc2cc([N+](=O)[O-])ccc21 | 6 | i | i | i | i | i
CC(Oc1ccc(Cl)cc1Cl)C(=O)Nc1cccnc1 (stereo not given) | i | 6.5 | i | i | i | i
CN1CCN(CCCNC(=O)c2ccc(Cn3c(=S)[nH]c4ccc(Br)cc4c3=O)cc2)CC1 | i | i | i | i | i | i
CC(C(=O)Nc1ccccc1Oc1ccccc1)c1ccccc1 (stereo not given) | i | i | i | -5 | i | i
COc1ccccc1NC(=O)c1ccccc1NS(=O)(=O)c1cccs1 | 6 | i | i | i | i | i
Cc1cc(C)cc(-n2ncc3c2CCCC3NC(=O)c2csnn2)c1 (stereo not given) | i | 35.5 | i | i | i | i
COc1cccc(-c2cc(C(=O)NCc3ccco3)c3ccccc3n2)c1 | i | i | i | i | i | i
CC1(c2cccc(Br)c2)NC(=O)N(CC(=O)Nc2ccc(S(N)(=O)=O)cc2)C1=O (stereo not given) | i | i | i | i | i | i
COCCN(CCOC)Cc1c(O)ccc2c1O/C(=C\c1ccc(C)o1)C2=O | 9 | i | i | i | i | i
COc1ccc(C#Cc2ccc3c(c2)c(=O)c2ccccc2n3C)cc1 | i | i | -7.4 | i | i | i
CCN(CC)c1ccc(/C=N/NC(=O)CNC(=O)C2COc3ccccc3O2)c(O)c1 (stereo not given) | i | i | i | i | i | i
O=[N+]([O-])c1cc(C(F)(F)F)ccc1N1CCCNCC1 | i | 7.9 | i | i | i | i
Cc1ccc(C(C[N+](=O)[O-])n2nc(C)cc2C)cc1 (stereo not given) | i | i | i | -8 | i | i

From PubChem
